Source: ChEMBL document CHEMBL1240487, “Discovery of a potent, selective, and orally bioavailable pyridinyl-pyrimidine phthalazine aurora kinase inhibitor” (J Med Chem, 2010)
In brackets after ≈: the same amount, converted by molar mass. Activity calls are given as the source filed them. No cut-off for these calls is given here.

Assays:
[1] = target: T1, Aurora kinase A/Targeting protein for Xklp2 (Homo sapiens, UniProt O14965); assay: Inhibition of Aurora A/TPX2 (1-43) by HTRF assay; type: protein-complex assay
T1 sequence (O14965 whole entry): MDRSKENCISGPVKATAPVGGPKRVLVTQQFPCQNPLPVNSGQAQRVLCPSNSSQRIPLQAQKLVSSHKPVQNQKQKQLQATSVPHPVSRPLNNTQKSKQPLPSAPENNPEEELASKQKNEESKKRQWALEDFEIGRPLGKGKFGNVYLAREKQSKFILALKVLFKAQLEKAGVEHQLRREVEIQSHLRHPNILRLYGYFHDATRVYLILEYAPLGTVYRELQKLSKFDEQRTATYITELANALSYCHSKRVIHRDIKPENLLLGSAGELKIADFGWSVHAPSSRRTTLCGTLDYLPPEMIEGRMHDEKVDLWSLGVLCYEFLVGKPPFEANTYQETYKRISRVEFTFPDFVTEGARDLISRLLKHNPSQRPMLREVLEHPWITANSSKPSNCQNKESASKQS
T1 sequence (Q9ULW0 whole entry): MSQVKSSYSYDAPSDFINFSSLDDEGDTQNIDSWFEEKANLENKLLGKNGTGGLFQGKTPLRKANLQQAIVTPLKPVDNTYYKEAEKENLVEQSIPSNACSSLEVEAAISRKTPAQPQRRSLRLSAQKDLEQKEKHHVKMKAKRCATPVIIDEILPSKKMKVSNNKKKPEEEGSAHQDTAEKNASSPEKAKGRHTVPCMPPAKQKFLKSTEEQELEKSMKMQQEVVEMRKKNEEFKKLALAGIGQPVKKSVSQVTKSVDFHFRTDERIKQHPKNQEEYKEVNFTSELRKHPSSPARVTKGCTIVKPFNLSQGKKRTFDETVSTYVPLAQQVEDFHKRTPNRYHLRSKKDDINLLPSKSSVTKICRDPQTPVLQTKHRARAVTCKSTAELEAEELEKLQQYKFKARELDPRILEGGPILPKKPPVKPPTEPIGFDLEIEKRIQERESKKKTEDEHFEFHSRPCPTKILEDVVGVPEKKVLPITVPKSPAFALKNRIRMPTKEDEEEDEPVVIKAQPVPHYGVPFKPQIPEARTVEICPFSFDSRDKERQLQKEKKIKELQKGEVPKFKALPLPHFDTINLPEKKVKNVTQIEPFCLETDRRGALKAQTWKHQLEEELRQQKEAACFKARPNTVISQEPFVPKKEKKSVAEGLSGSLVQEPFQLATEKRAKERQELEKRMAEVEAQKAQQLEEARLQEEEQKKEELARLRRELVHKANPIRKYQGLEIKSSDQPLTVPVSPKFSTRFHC
How it was run: (§1)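 Enzyme inhibition was run with ATP at its Km for each kinase. Values are averages of at least two determinations.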

Aurora kinase B [2] = target: T2, Aurora kinase B (Homo sapiens, UniProt Q96GD4); assay: Inhibition of Aurora B by HTRF assay; how it was run: as §1
T2 sequence (Q96GD4 whole entry): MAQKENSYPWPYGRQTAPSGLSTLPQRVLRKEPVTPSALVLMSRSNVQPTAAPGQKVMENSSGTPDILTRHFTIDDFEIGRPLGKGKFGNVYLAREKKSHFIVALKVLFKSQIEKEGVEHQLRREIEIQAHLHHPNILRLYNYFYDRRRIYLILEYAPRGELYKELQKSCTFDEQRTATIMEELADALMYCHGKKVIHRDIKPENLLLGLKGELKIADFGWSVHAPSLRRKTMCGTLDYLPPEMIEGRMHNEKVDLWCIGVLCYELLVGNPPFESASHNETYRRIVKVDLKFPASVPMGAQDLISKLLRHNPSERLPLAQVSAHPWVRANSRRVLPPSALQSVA

[3] = Aqueous equilibrium solubility of the compound in 0.01N HCL; type: physicochemical
[4] = Clearance in Sprague-Dawley rat at 0.5 mg/kg, iv and 2 mg/kg, po; type: ADME, organism-based; settings: in vivo
[5] = Oral bioavailability in Sprague-Dawley rat at 2 mg/kg; type: ADME, organism-based; settings: in vivo
[6] = Intrinsic clearance in rat liver microsomes at 1 uM after up to 40 mins; type: ADME, Microsome
Aurora kinase B [7] = target: T2, Aurora kinase B; assay: Inhibition of aurora B autophosphorylation in human HeLa cells at 1 uM after 3 hrs by Western blotting

| Compound | IC50 [1] | IC50 (Aurora kinase B [2]) | also measured |
| --- | --- | --- | --- |
| CNc1nccc(-c2cccnc2Oc2ccc(NC(=O)c3cccc(Cl)c3)cc2C)n1 | 1550 nM | 430 nM | – |
| CNc1nccc(-c2cccnc2Oc2ccc(NC(=O)c3cc(F)ccc3Nc3ccccc3)cc2)n1 | – | – | clearance [4]: 14.5 mL/min/kg; bioavailability [5]: < 1%; microsomal CLint at 1 µM [6]: 338 µL/min/mg; solubility thermodynamic [3]: 16 µg/mL (≈ 31.6 µM) |
| CNc1nccc(-c2cccnc2Oc2ccc(NC(=O)c3ccccc3Nc3ccc(F)cc3)cc2)n1 | – | – | clearance [4]: 26.7 mL/min/kg; microsomal CLint at 1 µM [6]: 467 µL/min/mg; solubility thermodynamic [3]: 23 µg/mL (≈ 45.4 µM) |
| CNc1nccc(-c2cccnc2Oc2ccc(NC(=O)c3ccc(Oc4ccccc4)cc3)cc2C)n1 | – | 542 nM | – |
| CNc1nccc(-c2cccnc2Oc2ccc(NC(=O)c3ccc(Cl)cc3)cc2C)n1 | 2340 nM | 335 nM | – |
| CNc1nccc(-c2cccnc2Oc2ccc(NC(=O)c3cccc(Oc4ccccc4)c3)cc2C)n1 | 964 nM | 251 nM | – |
| CCN(CCCOc1ccc2c(Nc3cc(CC(=O)Nc4cccc(F)c4)[nH]n3)ncnc2c1)CCOP(=O)(O)O | – | – | Activity (Aurora kinase B [7]): Active |
| CNc1nccc(-c2cccnc2Oc2ccc(NC(=O)c3ccccc3Cl)cc2C)n1 | > 25000 nM | > 25000 nM | – |

The next lines start with results.

| IC50 [1] | IC50 (Aurora kinase B [2]) | Compound | also measured |
| --- | --- | --- | --- |
| 149 nM | 22 nM | CNc1nccc(-c2cccnc2Oc2ccc(Nc3nnc(-c4ccccc4)c4ccccc34)cc2)n1 | solubility thermodynamic [3]: 159 µg/mL (≈ 320 µM) |
| > 1000 nM | 110 nM | CNc1nccc(-c2cccnc2Oc2ccc(NC(=O)c3ccccc3Nc3ccccc3)c(C)c2)n1 | – |
| 62 nM | 17 nM | CNc1nccc(-c2cccnc2Oc2ccc(NC(=O)c3ccccc3Nc3ccccc3)cc2C)n1 | – |
| 1540 nM | 56 nM | CNc1nccc(-c2cccnc2Oc2ccc(NC(=O)c3ccccc3Oc3ccccc3)cc2C)n1 | – |
